Measured values taken from ChEMBL document CHEMBL1144191, “Synthesis and evaluation of a spiro-isobenzofuranone class of histamine H3 receptor inverse agonists” (Bioorg Med Chem Lett, 2008).

What was measured:
Histamine H3 receptor = Histamine H3 receptor (Homo sapiens, UniProt Q9Y5N1); assay: Inverse agonist activity at human cloned histamine H3 receptor assessed as inhibition of (R)-alpha-methylhistamine-induced [35S]GTPgammaS binding; format: functional
Procedure, shortened: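 [35S]GTPγS binding assay in membranes isolated from cells transfected with cloned human H3 receptors.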

Histamine H1 receptor = Histamine H1 receptor (Homo sapiens, UniProt P35367); assay: Inhibition of histamine H1 receptor
Histamine H1 receptor, sequence (P35367 whole entry): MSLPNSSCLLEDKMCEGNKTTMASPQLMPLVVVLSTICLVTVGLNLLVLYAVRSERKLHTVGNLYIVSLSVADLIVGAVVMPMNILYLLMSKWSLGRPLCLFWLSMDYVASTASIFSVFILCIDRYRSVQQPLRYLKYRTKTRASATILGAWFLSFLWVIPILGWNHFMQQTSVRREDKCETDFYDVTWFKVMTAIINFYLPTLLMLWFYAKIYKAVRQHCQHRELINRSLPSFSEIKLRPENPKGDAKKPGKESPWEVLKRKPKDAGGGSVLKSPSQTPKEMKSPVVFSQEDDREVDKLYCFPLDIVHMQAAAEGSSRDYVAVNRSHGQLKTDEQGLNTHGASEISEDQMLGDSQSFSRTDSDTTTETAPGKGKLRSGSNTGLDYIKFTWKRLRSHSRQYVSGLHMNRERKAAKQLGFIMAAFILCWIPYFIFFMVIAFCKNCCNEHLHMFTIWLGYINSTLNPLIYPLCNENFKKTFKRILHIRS

Histamine H2 receptor = Histamine H2 receptor (Homo sapiens, UniProt P25021); assay: Inhibition of histamine H2 receptor
Histamine H2 receptor, sequence (P25021 whole entry): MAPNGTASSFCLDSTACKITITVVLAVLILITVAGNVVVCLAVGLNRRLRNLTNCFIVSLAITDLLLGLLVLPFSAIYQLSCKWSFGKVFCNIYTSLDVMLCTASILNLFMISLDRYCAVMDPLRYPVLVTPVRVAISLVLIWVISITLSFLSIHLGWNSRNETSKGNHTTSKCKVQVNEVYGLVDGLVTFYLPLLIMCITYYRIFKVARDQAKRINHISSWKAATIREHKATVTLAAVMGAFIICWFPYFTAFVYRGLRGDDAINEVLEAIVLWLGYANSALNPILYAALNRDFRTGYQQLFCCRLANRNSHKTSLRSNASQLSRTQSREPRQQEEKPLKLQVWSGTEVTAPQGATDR

Histamine H4 receptor = Histamine H4 receptor (Homo sapiens, UniProt Q9H3N8); assay: Inhibition of histamine H4 receptor
Histamine H4 receptor, sequence (Q9H3N8 whole entry): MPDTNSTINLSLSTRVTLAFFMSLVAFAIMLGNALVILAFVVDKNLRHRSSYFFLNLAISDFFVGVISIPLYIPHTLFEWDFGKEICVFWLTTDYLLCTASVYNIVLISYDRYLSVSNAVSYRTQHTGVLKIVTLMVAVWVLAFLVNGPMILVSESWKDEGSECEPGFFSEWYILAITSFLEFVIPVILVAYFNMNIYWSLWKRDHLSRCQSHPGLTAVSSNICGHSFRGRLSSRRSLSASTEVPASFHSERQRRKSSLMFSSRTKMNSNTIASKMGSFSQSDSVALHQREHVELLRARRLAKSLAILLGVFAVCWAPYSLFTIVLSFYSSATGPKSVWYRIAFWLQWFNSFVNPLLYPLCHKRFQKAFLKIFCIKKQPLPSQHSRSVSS

[1] = Metabolic stability in cryopreserved human hepatocytes assessed as hepatic clearance by serum incubation method; format: ADME, cell-based, Liver, Hepatocyte
Procedure, shortened: (§1)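 Hepatic clearance estimated by the serum incubation method in human and rat hepatocytes, expressed as mL/min/kg.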

[2] = Metabolic stability in cryopreserved rat hepatocytes assessed as hepatic clearance by serum incubation method; format: ADME, cell-based, Liver, Hepatocyte; procedure, shortened: as §1
[3] = Half life in Sprague-Dawley rat at 1 mg/kg, iv; format: ADME, organism-based; parameters: dose 1 mg/kg, route intravenous; conditions: in vivo
Procedure, shortened: (§2)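 Sprague-Dawley rats, n = 3, mean values reported; dosed iv at 1 mg/kg or orally at 3 mg/kg. Parameters derived from the plasma profile: half-life, Vdss, plasma clearance (iv), Tmax, Cmax and oral bioavailability (po).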

[4] = Volume of distribution at steady state in Sprague-Dawley rat at 1 mg/kg, iv; format: ADME, organism-based; parameters: dose 1 mg/kg, route intravenous; conditions: in vivo, read-out: Vdss; procedure, shortened: as §2
[5] = Half life in Sprague-Dawley rat at 3 mg/kg, po; format: ADME, organism-based; parameters: dose 3 mg/kg, route oral; conditions: in vivo; procedure, shortened: as §2
[6] = Tmax in Sprague-Dawley rat at 3 mg/kg, po; format: ADME, organism-based; parameters: dose 3 mg/kg, route oral; conditions: in vivo; procedure, shortened: as §2
[7] = Cmax in Sprague-Dawley rat at 3 mg/kg, po; format: ADME, organism-based; parameters: dose 3 mg/kg, route oral; conditions: in vivo; procedure, shortened: as §2
[8] = Bioavailability in Sprague-Dawley rat at 3 mg/kg, po; format: ADME, organism-based; conditions: in vivo; procedure, shortened: as §2
[9] = Plasma concentration in Sprague-Dawley rat at 10 mg/kg, po after 2 hrs; format: ADME, organism-based; parameters: dose 10 mg/kg, route oral; conditions: read-out: Drug uptake
Procedure, shortened: (§3)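 SD rats, n = 3 (mean), dosed orally at 10 mg/kg. Plasma, brain and cerebrospinal fluid levels measured at 2 h post-dose; brain expressed as nmol/g, plasma and CSF as µM.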

Brain [10] = assay: Drug concentration in Sprague-Dawley rat brain at 10 mg/kg, po after 2 hrs; format: ADME, organism-based; parameters: dose 10 mg/kg, route oral; conditions: in vivo; procedure, shortened: as §3
[11] = Drug concentration in Sprague-Dawley rat cerebrospinal fluid at 10 mg/kg, po after 2 hrs; format: ADME, organism-based; parameters: dose 10 mg/kg, route oral; conditions: read-out: Drug uptake; procedure, shortened: as §3
[12] = Plasma clearance in Sprague-Dawley rat at 1 mg/kg, iv; format: ADME, organism-based; parameters: dose 1 mg/kg, route intravenous; procedure, shortened: as §2
[13] = Plasma concentration in Sprague-Dawley rat at 1 mg/kg, iv after 10 mins; format: ADME, organism-based; parameters: dose 1 mg/kg, route intravenous; conditions: read-out: Drug uptake
Procedure, shortened: (§4)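 SD rats, n = 3 (mean), dosed iv at 1 mg/kg. Plasma, brain and CSF levels measured 10 min after dosing; brain expressed as nmol/g, plasma and CSF as µM.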

Brain [14] = assay: Drug concentration in Sprague-Dawley rat brain at 1 mg/kg, iv after 10 mins; format: ADME, organism-based; parameters: dose 1 mg/kg, route intravenous; conditions: in vivo; procedure, shortened: as §4
[15] = Drug concentration in Sprague-Dawley rat cerebrospinal fluid at 1 mg/kg, iv after 10 mins; format: ADME, organism-based; parameters: dose 1 mg/kg, route intravenous; conditions: read-out: Drug uptake; procedure, shortened: as §4
LLC-PK1 [16] = assay: Ratio of permeability from basolateral to apical over apical to basolateral side of pig LLC-PK1 cells transfected with human MDR1 by P-gp transport assay; format: ADME, cell-based, Sus scrofa
Procedure, shortened: (§5)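 Transcellular transport measured across LLC-PK1 cell monolayers transfected with human MDR1 or mouse mdr1a. Ratio computed as (B-to-A)/(A-to-B) permeability; mean of n ≥ 3. Ratio above 3.0 taken to indicate a P-gp substrate.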

LLC-PK1 [17] = assay: Ratio of permeability from basolateral to apical over apical to basolateral side of pig LLC-PK1 cells transfected with mouse MDR1a by P-gp transport assay; format: ADME, cell-based, Sus scrofa; procedure, shortened: as §5
[18] = target: Voltage-gated inwardly rectifying potassium channel KCNH2 (Homo sapiens, UniProt Q12809); assay: Displacement of [35S]N-[(4R)-1'-[(2R)-6-cyano-1,2,3,4-tetrahydro-2-naphthalenyl]-3,4-dihydro-4-hydroxyspiro[2H-1-benzopyran-2,4'-piperidin]-6-yl]methanesulfonamide from human ERG in HEK293 cells; format: cell-based
Voltage-gated inwardly rectifying potassium channel KCNH2, sequence (Q12809 whole entry): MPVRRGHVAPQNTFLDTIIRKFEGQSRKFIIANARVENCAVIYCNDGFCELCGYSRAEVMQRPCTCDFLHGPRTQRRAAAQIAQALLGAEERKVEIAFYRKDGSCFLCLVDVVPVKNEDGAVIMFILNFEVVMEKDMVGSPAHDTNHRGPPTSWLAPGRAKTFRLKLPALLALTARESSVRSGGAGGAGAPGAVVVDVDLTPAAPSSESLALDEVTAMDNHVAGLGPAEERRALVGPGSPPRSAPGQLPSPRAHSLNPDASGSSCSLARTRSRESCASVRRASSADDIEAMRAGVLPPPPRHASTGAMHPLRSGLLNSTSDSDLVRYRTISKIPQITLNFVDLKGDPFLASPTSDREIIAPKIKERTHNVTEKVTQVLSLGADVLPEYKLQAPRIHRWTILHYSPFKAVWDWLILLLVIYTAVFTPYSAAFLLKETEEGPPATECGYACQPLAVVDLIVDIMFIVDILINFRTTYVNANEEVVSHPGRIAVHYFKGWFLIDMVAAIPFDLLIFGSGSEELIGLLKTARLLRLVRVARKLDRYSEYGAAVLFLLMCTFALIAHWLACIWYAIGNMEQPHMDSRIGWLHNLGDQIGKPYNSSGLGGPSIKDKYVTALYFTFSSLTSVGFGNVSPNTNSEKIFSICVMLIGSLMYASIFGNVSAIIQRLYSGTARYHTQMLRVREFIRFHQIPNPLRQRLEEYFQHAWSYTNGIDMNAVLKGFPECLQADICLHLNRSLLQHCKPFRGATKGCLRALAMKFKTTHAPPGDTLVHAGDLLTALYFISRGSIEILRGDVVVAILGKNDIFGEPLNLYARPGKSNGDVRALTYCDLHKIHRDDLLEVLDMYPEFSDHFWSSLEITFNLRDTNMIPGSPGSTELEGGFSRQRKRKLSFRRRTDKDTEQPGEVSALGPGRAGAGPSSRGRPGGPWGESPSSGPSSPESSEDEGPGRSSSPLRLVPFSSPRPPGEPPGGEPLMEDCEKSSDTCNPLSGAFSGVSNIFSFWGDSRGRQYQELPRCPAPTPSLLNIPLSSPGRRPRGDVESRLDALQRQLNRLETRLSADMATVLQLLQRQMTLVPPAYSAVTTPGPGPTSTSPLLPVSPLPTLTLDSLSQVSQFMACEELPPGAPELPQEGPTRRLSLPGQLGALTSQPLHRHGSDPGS

Histamine H3 receptor, sequence (Q9Y5N1 whole entry): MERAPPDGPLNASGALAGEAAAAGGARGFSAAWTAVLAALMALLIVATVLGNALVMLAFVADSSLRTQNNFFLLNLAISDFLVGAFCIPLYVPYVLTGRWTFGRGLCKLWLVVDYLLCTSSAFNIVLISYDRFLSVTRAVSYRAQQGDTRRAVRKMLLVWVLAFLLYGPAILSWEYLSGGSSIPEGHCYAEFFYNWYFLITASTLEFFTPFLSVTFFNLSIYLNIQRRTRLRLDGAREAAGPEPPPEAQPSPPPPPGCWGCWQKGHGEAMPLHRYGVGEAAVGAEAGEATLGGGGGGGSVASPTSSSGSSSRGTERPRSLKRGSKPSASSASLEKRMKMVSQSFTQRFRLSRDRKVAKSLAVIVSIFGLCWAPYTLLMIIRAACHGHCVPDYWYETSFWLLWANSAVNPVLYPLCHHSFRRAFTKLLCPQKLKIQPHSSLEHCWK

| Structure (SMILES) | IC50 (Histamine H3 receptor) | other results |
| --- | --- | --- |
| CN(CCN1CCCCC1)C(=O)N1CCC(C#N)(c2ccccc2)CC1 | 267 nM |  |
| CN(CCN1CCCCC1)C(=O)N1CCC2(CC1)NC(=O)Cc1ccccc12 | 783 nM |  |
| CN(CCN1CCCCC1)C(=O)N1CCC2(CC1)Cc1ccccc1C2 | 530 nM |  |
| CN(CCN1CCCCC1)C(=O)N1CCC2(CC1)CC(=O)c1ccccc1O2 | 68 nM |  |
| CN(CCN1CCCCC1)C(=O)N1CCC2(CC1)Cc1ccccc1C(=O)O2 | 380 nM |  |
| COc1ccc2c(c1)C(=O)O[C@]21CC[C@H](C(=O)N(C)CCN2CCCCC2)CC1 | 0.54 nM | IC50 (Histamine H1 receptor): > 10000 nM; IC50 (Histamine H2 receptor): > 10000 nM; IC50 (Histamine H4 receptor): > 10000 nM; CLhep predicted [1]: 18 mL/min/kg; CLhep predicted [2]: 54 mL/min/kg; half-life [3]: 1.4 h; Vd [4]: 7.2 L/kg; half-life [5]: 1.4 h; Tmax [6]: 0.3 h; Cmax [7]: 60 nM; bioavailability [8]: 7%; concentration at 2 h [9]: 270 nM; Drug uptake (Brain [10]): 0.48 nmol/g; concentration at 2 h [11]: 58 nM; clearance [12]: 74 mL/min/kg |
| CN(CCN1CCCCC1)C(=O)N1CCC2(CC1)OCc1ccccc12 | 387 nM |  |
| CN(CCN1CCCCC1)C(=O)N1CCC(C(C)(C)C)CC1 | > 1000 nM |  |
| CN(CCN1CCCCC1)C(=O)[C@H]1CC[C@@]2(CC1)OC(=O)c1ccccc12 | 0.72 nM | IC50 (Histamine H1 receptor): > 10000 nM; IC50 (Histamine H2 receptor): > 10000 nM; IC50 (Histamine H4 receptor): > 10000 nM; CLhep predicted [1]: 18 mL/min/kg; CLhep predicted [2]: 59 mL/min/kg; concentration at 10 min [13]: 1500 nM; Drug uptake (Brain [14]): 2.4 nmol/g; concentration at 10 min [15]: 370 nM; Ratio (LLC-PK1 [16]): 1.2; Ratio (LLC-PK1 [17]): 2; IC50 [18]: > 10000 nM; clearance [12]: 97 mL/min/kg |
| CN(CCN1CCCCC1)C(=O)N1CCC(C(=O)c2ccccc2)CC1 | 237 nM |  |
| CN(CCN1CCCCC1)C(=O)N1CCC2(CC1)OC(=O)Nc1ccccc12 | > 1000 nM |  |
| CN(CCN1CCCCC1)C(=O)N1CCC2(CC1)OC(=O)c1ccccc12 | 21 nM |  |
| CN(CCN1CCCCC1)C(=O)N1CCN(c2ccc(Cl)cc2)CC1 | 160 nM |  |
| CN(CCN1CCCCC1)C(=O)N1CCC(Cc2ccccc2)CC1 | 393 nM |  |
| CN(CCN1CCCCC1)C(=O)N1CCC2(CC1)NC(=O)c1ccccc1N2 | 560 nM |  |
| CN(CCN1CCCCC1)C(=O)N1CCC(c2ccc3ccccc3c2)CC1 | 110 nM |  |
| CN(CCN1CCCCC1)C(=O)N1CCC(c2cccc3ccccc23)CC1 | 343 nM |  |
| CN(CCN1CCCCC1)C(=O)N1CCC2(CC1)CC(=O)c1ccccc12 | 43 nM |  |
| CN(CCN1CCCCC1)C(=O)N1CCC2(CC1)NC(=O)c1ccccc12 | 53 nM |  |
| CN(CCN1CCCCC1)C(=O)N1CCC2(CC1)c1ccccc1C(=O)N2C | 45 nM |  |
| CN(CCN1CCCCC1)C(=O)N1CCC(c2ccccc2)CC1 | 893 nM |  |
| CN(CCN1CCCCC1)C(=O)N1CCC(c2ccccc2)(c2ccccc2)CC1 | 98 nM |  |
| COc1ccc2c(c1)[C@]1(CC[C@@H](C(=O)N(C)CCN3CCCCC3)CC1)OC2=O | 18 nM |  |
| CN(CCN1CCCCC1)C(=O)N1CCN(c2ccccc2Cl)CC1 | > 1000 nM |  |
| COc1cccc2c1[C@]1(CC[C@@H](C(=O)N(C)CCN3CCCCC3)CC1)OC2=O | 3.6 nM |  |
| CN(CCN1CCCCC1)C(=O)N1CCC(O)(c2ccccc2)CC1 | > 1000 nM |  |
| CN(CCN1CCCCC1)C(=O)N1CCc2ccccc2C1 | 680 nM |  |
| CN(CCN1CCCCC1)C(=O)N1CCN(c2ccccc2)CC1 | 506 nM |  |
| CN(CCN1CCCCC1)C(=O)N1CCN(c2cccc(Cl)c2)CC1 | 297 nM |  |
